In brackets after ≈: the same amount, converted by molar mass.
Assays:
[1] = system: Candida albicans; assay: Inhibition of ergosterol biosynthesis in Candida albicans 2779 assessed as ergosterol content at MIC after 16 hrs by spectrophotometer analysis; type: functional; set-up: scale not given: the % may be the effect or the level left
Outline: (§1)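 Cells were pelleted and washed, and wet weight taken. Pellets were saponified in 25% alcoholic KOH at 85 °C for 1 h. Sterols were extracted into n-heptane/water. Ergosterol content is expressed relative to untreated control cells.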

[2] = system: Candida albicans; assay: Antifungal activity against clinical isolates of Candida albicans 2367 at MIC after 48 hrs by disc diffusion assay; type: functional
Outline: (§2)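 Cells (10^3 cells ml−1) grown in YPD were mixed into molten agar (~40 °C) and poured into 100-mm plates. Filter discs (4 mm) were spotted with 10 µl of compound at 1/2 × MIC, MIC or 2 × MIC. Fluconazole and 1% DMSO were the controls. Plates were incubated at 37 °C for 48 h and inhibition zone diameters recorded in mm.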

[3] = system: Candida tropicalis; assay: Antifungal activity against clinical isolates of Candida tropicalis 2029 by broth microdilution assay; type: functional
Outline: (§3)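 CLSI M27-A3 broth microdilution. Compounds diluted to 1 mg/ml in 1% DMSO. Fluconazole (1 mg/ml) served as positive control, 1% DMSO as vehicle control, with media and culture controls. Triplicate at each concentration, repeated thrice. Inocula came from YPDA stocks subcultured in broth for 48 h at 37 °C.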

[4] = system: Candida albicans; assay: Antifungal activity against Candida albicans ATCC 10261 by broth microdilution assay; type: functional; outline: as §3
[5] = system: Candida albicans; assay: Antifungal activity against clinical isolates of Candida albicans 2779 at MIC after 48 hrs by disc diffusion assay; type: functional; outline: as §2
[6] = system: Candida albicans; assay: Inhibition of ergosterol biosynthesis in Candida albicans 2367 assessed as ergosterol content at 1/2 MIC after 16 hrs by spectrophotometer analysis; type: functional; set-up: scale not given: the % may be the effect or the level left; outline: as §1
[7] = system: Candida albicans; assay: Antifungal activity against clinical isolates of Candida albicans 2323 at half MIC after 48 hrs by disc diffusion assay; type: functional; outline: as §2
[8] = system: Candida albicans; assay: Antifungal activity against Candida albicans ATCC 10261 at MIC after 48 hrs by disc diffusion assay; type: functional; outline: as §2
[9] = system: Candida tropicalis; assay: Antifungal activity against Candida tropicalis ATCC 750 by broth microdilution assay; type: functional; outline: as §3
[10] = system: Candida albicans; assay: Inhibition of ergosterol biosynthesis in Candida albicans ATCC 10261 assessed as ergosterol content at MIC after 16 hrs by spectrophotometer analysis; type: functional; set-up: scale not given: the % may be the effect or the level left; outline: as §1
[11] = system: Candida albicans; assay: Cytotoxicity against Candida albicans ATCC 10261 at 1/4 MIC after 24 hrs by WST1 assay; type: functional
Outline: (§4)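 Candida cells were exposed to MIC and sub-MIC levels for 24 h in microplates, then to WST-1/CEC dye for 30 min at 37 °C. Plates were shaken 1 min and the reaction stopped with 1% SDS. Formazan was read at 450 nm. % cytotoxicity = 100 × (cell control − experimental)/cell control. Triplicates, mean ± SD.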

[12] = system: Candida tropicalis; assay: Antifungal activity against Candida tropicalis ATCC 750 at MIC after 48 hrs by disc diffusion assay; type: functional; outline: as §2
[13] = system: Candida albicans; assay: Antifungal activity against clinical isolates of Candida albicans 2323 at 2 times MIC after 48 hrs by disc diffusion assay; type: functional; outline: as §2
[14] = system: Candida tropicalis; assay: Antifungal activity against clinical isolates of Candida tropicalis 2356 by broth microdilution assay; type: functional; outline: as §3
[15] = system: Candida tropicalis; assay: Inhibition of ergosterol biosynthesis in Candida tropicalis 2356 assessed as ergosterol content at MIC after 16 hrs by spectrophotometer analysis; type: functional; set-up: scale not given: the % may be the effect or the level left; outline: as §1
[16] = system: Candida albicans; assay: Inhibition of ergosterol biosynthesis in Candida albicans 2323 assessed as ergosterol content at 1/2 MIC after 16 hrs by spectrophotometer analysis; type: functional; set-up: scale not given: the % may be the effect or the level left; outline: as §1
[17] = system: Candida albicans; assay: Antifungal activity against Candida albicans ATCC 10261 at half MIC after 48 hrs by disc diffusion assay; type: functional; outline: as §2
[18] = system: Candida albicans; assay: Antifungal activity against clinical isolates of Candida albicans 2367 by broth microdilution assay; type: functional; outline: as §3
[19] = system: Candida albicans; assay: Inhibition of ergosterol biosynthesis in Candida albicans 2323 assessed as ergosterol content at MIC after 16 hrs by spectrophotometer analysis; type: functional; set-up: scale not given: the % may be the effect or the level left; outline: as §1
[20] = system: Candida tropicalis; assay: Antifungal activity against Candida tropicalis ATCC 750 at 2 times MIC after 48 hrs by disc diffusion assay; type: functional; outline: as §2
[21] = system: Candida tropicalis; assay: Antifungal activity against clinical isolates of Candida tropicalis 2356 at 2 times MIC after 48 hrs by disc diffusion assay; type: functional; outline: as §2
[22] = system: Candida albicans; assay: Antifungal activity against clinical isolates of Candida albicans 2367 at 2 times MIC after 48 hrs by disc diffusion assay; type: functional; outline: as §2
[23] = system: Candida albicans; assay: Cytotoxicity against Candida albicans ATCC 10261 at MIC after 24 hrs by WST1 assay; type: functional; outline: as §4
[24] = system: Candida tropicalis; assay: Antifungal activity against clinical isolates of Candida tropicalis 2029 at MIC after 48 hrs by disc diffusion assay; type: functional; outline: as §2
[25] = system: Candida tropicalis; assay: Inhibition of ergosterol biosynthesis in Candida tropicalis 2356 assessed as ergosterol content at 1/2 MIC after 16 hrs by spectrophotometer analysis; type: functional; set-up: scale not given: the % may be the effect or the level left; outline: as §1
[26] = system: Candida tropicalis; assay: Inhibition of ergosterol biosynthesis in Candida tropicalis ATCC 750 assessed as ergosterol content at MIC after 16 hrs by spectrophotometer analysis; type: functional; set-up: scale not given: the % may be the effect or the level left
Outline: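 Cells were harvested, washed, and wet pellet weight recorded. Pellets were saponified in 3 mL 25% alcoholic KOH at 85 °C for 1 h, then sterols extracted into n-heptane. Ergosterol is expressed relative to untreated control cells.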

[27] = system: Candida albicans; assay: Cytotoxicity against Candida albicans ATCC 10261 at 1/2 MIC after 24 hrs by WST1 assay; type: functional; outline: as §4
[28] = system: Candida albicans; assay: Antifungal activity against clinical isolates of Candida albicans 2779 at 2 times MIC after 48 hrs by disc diffusion assay; type: functional; outline: as §2
[29] = system: Candida albicans; assay: Antifungal activity against clinical isolates of Candida albicans 2367 at half MIC after 48 hrs by disc diffusion assay; type: functional; outline: as §2
[30] = system: Candida tropicalis; assay: Antifungal activity against Candida tropicalis ATCC 750 at half MIC after 48 hrs by disc diffusion assay; type: functional; outline: as §2
[31] = system: Candida tropicalis; assay: Antifungal activity against clinical isolates of Candida tropicalis 2356 at MIC after 48 hrs by disc diffusion assay; type: functional; outline: as §2
[32] = system: Candida albicans; assay: Inhibition of ergosterol biosynthesis in Candida albicans 2779 assessed as ergosterol content at 1/2 MIC after 16 hrs by spectrophotometer analysis; type: functional; set-up: scale not given: the % may be the effect or the level left; outline: as §1
[33] = system: Candida albicans; assay: Antifungal activity against clinical isolates of Candida albicans 2323 by broth microdilution assay; type: functional; outline: as §3
[34] = system: Candida tropicalis; assay: Inhibition of ergosterol biosynthesis in Candida tropicalis ATCC 750 assessed as ergosterol content at 1/2 MIC after 16 hrs by spectrophotometer analysis; type: functional; set-up: scale not given: the % may be the effect or the level left; outline: as §1
[35] = system: Candida tropicalis; assay: Inhibition of ergosterol biosynthesis in Candida tropicalis 2029 assessed as ergosterol content at 1/2 MIC after 16 hrs by spectrophotometer analysis; type: functional; set-up: scale not given: the % may be the effect or the level left; outline: as §1
[36] = system: Candida tropicalis; assay: Cytotoxicity against Candida tropicalis ATCC 750 at MIC after 24 hrs by WST1 assay
[37] = system: Candida tropicalis; assay: Antifungal activity against clinical isolates of Candida tropicalis 2356 at half MIC after 48 hrs by disc diffusion assay; type: functional; outline: as §2
[38] = system: Candida tropicalis; assay: Cytotoxicity against Candida tropicalis ATCC 750 at 1/4 MIC after 24 hrs by WST1 assay
[39] = system: Candida albicans; assay: Antifungal activity against clinical isolates of Candida albicans 2779 by broth microdilution assay; type: functional; outline: as §3
[40] = system: Candida albicans; assay: Antifungal activity against clinical isolates of Candida albicans 2779 at half MIC after 48 hrs by disc diffusion assay; type: functional; outline: as §2
[41] = system: Candida albicans; assay: Inhibition of ergosterol biosynthesis in Candida albicans 2367 assessed as ergosterol content at MIC after 16 hrs by spectrophotometer analysis; type: functional; set-up: scale not given: the % may be the effect or the level left; outline: as §1
[42] = system: Candida tropicalis; assay: Cytotoxicity against Candida tropicalis ATCC 750 at 1/2 MIC after 24 hrs by WST1 assay
[43] = system: Candida tropicalis; assay: Inhibition of ergosterol biosynthesis in Candida tropicalis 2029 assessed as ergosterol content at MIC after 16 hrs by spectrophotometer analysis; type: functional; set-up: scale not given: the % may be the effect or the level left; outline: as §1
[44] = system: Candida albicans; assay: Antifungal activity against clinical isolates of Candida albicans 2323 at MIC after 48 hrs by disc diffusion assay; type: functional; outline: as §2
[45] = system: Candida tropicalis; assay: Antifungal activity against clinical isolates of Candida tropicalis 2029 at half MIC after 48 hrs by disc diffusion assay; type: functional; outline: as §2
[46] = system: Candida tropicalis; assay: Antifungal activity against clinical isolates of Candida tropicalis 2029 at 2 times MIC after 48 hrs by disc diffusion assay; type: functional; outline: as §2
[47] = system: Candida albicans; assay: Cytotoxicity against clinical isolates of Candida albicans 2779 at 1/4 MIC after 24 hrs by WST1 assay; type: functional; outline: as §4
[48] = system: Candida albicans; assay: Inhibition of ergosterol biosynthesis in Candida albicans ATCC 10261 assessed as ergosterol content at 1/2 MIC after 16 hrs by spectrophotometer analysis; type: functional; set-up: scale not given: the % may be the effect or the level left; outline: as §1
[49] = system: Candida albicans; assay: Antifungal activity against Candida albicans ATCC 10261 at 2 times MIC after 48 hrs by disc diffusion assay; type: functional; outline: as §2

## CCc1ccnc(-c2nccn2Cc2nnc(-c3ccc([N+](=O)[O-])cc3)o2)c1
[1]
  Activity: 89%
[2]
  inhibition zone (IZ): 5 mm
[3]
  MIC: 16 µg/mL (≈ 42.5 µM)
[4]
  MIC: 8 µg/mL (≈ 21.3 µM)
[5]
  inhibition zone (IZ): 8 mm
[6]
  Activity: 47%
[7]
  inhibition zone (IZ): 0 mm
[8]
  inhibition zone (IZ): 11 mm
[9]
  MIC: 16 µg/mL (≈ 42.5 µM)
[10]
  Activity: 99%
[11]
  Activity: 16.88%
[12]
  inhibition zone (IZ): 9 mm
[13]
  inhibition zone (IZ): 9 mm
[14]
  MIC: 64 µg/mL (≈ 170 µM)
[15]
  Activity: 91%
[16]
  Activity: 31%
[17]
  inhibition zone (IZ): 3 mm
[18]
  MIC: 16 µg/mL (≈ 42.5 µM)
[19]
  Activity: 87%
[20]
  inhibition zone (IZ): 14 mm
[21]
  inhibition zone (IZ): 9 mm
[22]
  inhibition zone (IZ): 8 mm
[23]
  Activity: 57.94%
[24]
  inhibition zone (IZ): 8 mm
[25]
  Activity: 59%
[26]
  Activity: 100%
[27]
  Activity: 35.57%
[28]
  inhibition zone (IZ): 11 mm
[29]
  inhibition zone (IZ): 1 mm
[30]
  inhibition zone (IZ): 1 mm
[31]
  inhibition zone (IZ): 4 mm
[32]
  Activity: 45%
[33]
  MIC: 16 µg/mL (≈ 42.5 µM)
[34]
  Activity: 57%
[35]
  Activity: 52%
[36]
  Activity: 57.94%
[37]
  inhibition zone (IZ): 1 mm
[38]
  Activity: 15.6%
[39]
  MIC: 32 µg/mL (≈ 85 µM)
[40]
  inhibition zone (IZ): 2 mm
[41]
  Activity: 86%
[42]
  Activity: 35.57%
[43]
  Activity: 89%
[44]
  inhibition zone (IZ): 5 mm
[45]
  inhibition zone (IZ): 3 mm
[46]
  inhibition zone (IZ): 12 mm
[47]
  Activity: 8.02%
[48]
  Activity: 43%
[49]
  inhibition zone (IZ): 15 mm

## CCc1ccnc(-c2nccn2Cc2nnc(-c3ccc(Cl)cc3)o2)c1
[3]
  MIC: > 1000 µg/mL
[4]
  MIC: > 1000 µg/mL
[9]
  MIC: > 1000 µg/mL
[14]
  MIC: > 1000 µg/mL
[18]
  MIC: > 1000 µg/mL
[33]
  MIC: > 1000 µg/mL
[39]
  MIC: > 1000 µg/mL

Reference: ChEMBL document CHEMBL3593207, “Imidazole clubbed 1,3,4-oxadiazole derivatives as potential antifungal agents” (2015)
